Data on 34 compounds can be found in ChEMBL document CHEMBL4229498 (Bioorg Med Chem, 2018).

Data set [1] in a line: Drug transport across apical to basolateral side in MDCK cells expressing MDR1 at 10 uM after 1 hr by mass spectrometer. As to conditions: dog. The format is ADME, cell-based, Canis lupus familiaris. The method, boiled down: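 MDCK-mdr1 cells (human MDR1-transfected) were grown 4 days to confluence on Transwell-type filters in DMEM/F12 with 10% FBS and antibiotics. Compound was added apically at 10 µM in HBSS with 25 mM D-glucose, HEPES-buffered to pH 7.4, and incubated 1 h at 37 °C. Apical and basal samples were collected, and results are given as % transported apical to basal.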

In data set [2] the target is T1, Cannabinoid receptor 1 (Homo sapiens, UniProt P21554). Nature of the data set: Displacement of [3H]-CP55940 from human CB1 receptor expressed in CHO cell membranes after 1 hr by liquid scintillation spectrometry.
T1 sequence (P21554 whole entry): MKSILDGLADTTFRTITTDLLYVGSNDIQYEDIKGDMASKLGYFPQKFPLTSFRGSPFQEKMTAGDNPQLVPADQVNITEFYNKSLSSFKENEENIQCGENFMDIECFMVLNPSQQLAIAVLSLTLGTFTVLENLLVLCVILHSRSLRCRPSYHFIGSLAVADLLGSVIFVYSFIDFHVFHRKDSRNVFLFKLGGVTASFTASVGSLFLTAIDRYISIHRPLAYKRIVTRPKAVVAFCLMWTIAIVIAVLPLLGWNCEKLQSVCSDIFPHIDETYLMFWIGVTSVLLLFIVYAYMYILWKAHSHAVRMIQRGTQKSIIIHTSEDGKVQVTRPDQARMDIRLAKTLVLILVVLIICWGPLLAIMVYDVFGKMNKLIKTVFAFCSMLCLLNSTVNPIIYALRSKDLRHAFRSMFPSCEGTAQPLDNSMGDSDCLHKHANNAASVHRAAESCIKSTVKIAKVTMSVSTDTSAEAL
The target of another data set is Cannabinoid receptor 2 (Homo sapiens, UniProt P34972). Nature of the data set: Displacement of [3H]-CP55940 from human CB2 receptor expressed in CHO cell membranes after 1 hr by liquid scintillation spectrometry.
Chain of Cannabinoid receptor 2 (P34972 whole entry): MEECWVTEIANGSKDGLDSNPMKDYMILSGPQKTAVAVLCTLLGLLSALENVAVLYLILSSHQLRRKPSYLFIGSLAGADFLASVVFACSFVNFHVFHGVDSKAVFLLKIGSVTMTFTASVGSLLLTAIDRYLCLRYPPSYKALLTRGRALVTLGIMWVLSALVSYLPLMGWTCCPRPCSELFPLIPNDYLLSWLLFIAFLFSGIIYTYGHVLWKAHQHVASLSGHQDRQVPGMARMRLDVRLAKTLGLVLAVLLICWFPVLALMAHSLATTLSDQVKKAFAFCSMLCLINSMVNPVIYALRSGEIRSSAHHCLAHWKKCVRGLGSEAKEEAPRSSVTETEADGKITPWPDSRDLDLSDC
The target in data set [3] is T1, Cannabinoid receptor 1. The format is functional, cell-based, HEK293.
Data set [4] in a line: Half life in C57BL6 mouse at […], po administered in cassette format. The format is ADME, organism-based. The settings on record: in vivo.
Data set [5] in a line: Tmax in C57BL6 mouse plasma at […], po administered in cassette format. The format is ADME, organism-based.
Data set [6] is described as follows: Cmax in C57BL6 mouse plasma at […], po administered in cassette format. Type of data set: ADME, organism-based. Set-up: dose 2.5 mg/kg, route oral.
Data set [7] can be described thus: Ratio of drug level in brain to plasma in C57BL6 mouse at […], po administered in cassette format. The format is ADME, organism-based.
For data set [8], the target named is T1, Cannabinoid receptor 1. As to conditions: HEK293.

The compound `CCCCS(=O)(=O)N1CCN(c2ncnc3c2nc(-c2ccccc2Cl)n3-c2ccc(Cl)cc2)CC1` yielded a Drug transport in data set [1] of 5%.

Take `CCOCC(=O)N1CCN(c2ncnc3c2nc(-c2ccccc2Cl)n3-c2ccc(Cl)cc2)CC1`: the inhibition constant Ki on Cannabinoid receptor 1 [2] was 11 nM; on Cannabinoid receptor 2 it was over 10000 nM.

`O=C(NS(=O)(=O)c1ccccc1F)N1CCN(c2ncnc3c2nc(-c2ccccc2Cl)n3-c2ccc(Cl)cc2)CC1` gave a Ki at Cannabinoid receptor 1 [2] of 250 nM.

For `O=C(OC1CCC1)N1CCN(c2ncnc3c2nc(-c2ccccc2Cl)n3-c2ccc(Cl)cc2)CC1`, the Ki at Cannabinoid receptor 1 [2] is 3 nM; on Cannabinoid receptor 2, 3400 nM.

In the case of `O=C(CN1CCCCC1)N1CCN(c2ncnc3c2nc(-c2ccccc2Cl)n3-c2ccc(Cl)cc2)CC1`, the Drug transport in data set [1] came out at 5%. Further, the Ki amounted to 21 nM at Cannabinoid receptor 1 [2] and 5000 nM on Cannabinoid receptor 2.

For the compound `CC(C)(C)OC(=O)N1CCN(c2ncnc3c2nc(-c2ccccc2Cl)n3-c2ccc(Cl)cc2)CC1`, in data set [1], the Drug transport turned out to be 3%. The values for the Ki on Cannabinoid receptor 1 [2] and at Cannabinoid receptor 2 were 5 nM and 3400 nM, respectively.

Take `O=C(CC1CCCC1)N1CCN(c2ncnc3c2nc(-c2ccccc2Cl)n3-c2ccc(Cl)cc2)CC1`: the Ki on Cannabinoid receptor 1 [2] was 0.4 nM; at Cannabinoid receptor 2, over 10000 nM.

On to `O=C(N1CCCC1)N1CCN(c2ncnc3c2nc(-c2ccccc2Cl)n3-c2ccc(Cl)cc2)CC1`, for which the Ki on Cannabinoid receptor 1 [2] was 13 nM.

The compound `O=C(NC1CCCC1)N1CCN(c2ncnc3c2nc(-c2ccccc2Cl)n3-c2ccc(Cl)cc2)CC1` registered a Drug transport in data set [1] of 3%.

As for `O=C(CC1CCOC1)N1CCN(c2ncnc3c2nc(-c2ccccc2Cl)n3-c2ccc(Cl)cc2)CC1` (stereo not given), the figures for the inhibition constant (Ki) at Cannabinoid receptor 1 [2] and on Cannabinoid receptor 2 were 8 nM and 3000 nM, respectively.

In data set [1], `O=C(Nc1ccc(F)c(F)c1)N1CCN(c2ncnc3c2nc(-c2ccccc2Cl)n3-c2ccc(Cl)cc2)CC1` had a Drug transport of 0%.

`O=C(Nc1ccccc1F)N1CCN(c2ncnc3c2nc(-c2ccccc2Cl)n3-c2ccc(Cl)cc2)CC1` yielded a Drug transport in data set [1] of 5%.

On to `O=C(Nc1ccccn1)N1CCN(c2ncnc3c2nc(-c2ccccc2Cl)n3-c2ccc(Cl)cc2)CC1`, for which, in data set [1], the Drug transport was 1.2%.

Consider `O=S(=O)(CCC(F)(F)F)N1CCN(c2ncnc3c2nc(-c2ccccc2Cl)n3-c2ccc(Cl)cc2)CC1`, for which the Ki at Cannabinoid receptor 1 [2] turned out to be 1.2 nM; at Cannabinoid receptor 2, 500 nM.

The compound `O=C(N1CCN(c2ncnc3c2nc(-c2ccccc2Cl)n3-c2ccc(Cl)cc2)CC1)C(F)(F)F` returned a Ki at Cannabinoid receptor 2 of 130 nM.

For `O=S(=O)(CC1CCCCC1)N1CCN(c2ncnc3c2nc(-c2ccccc2Cl)n3-c2ccc(Cl)cc2)CC1`, the values for the Ki at Cannabinoid receptor 1 [2] and at Cannabinoid receptor 2 were 1.7 nM and 91 nM, respectively.

In [1], `O=S(=O)(CC1CCOCC1)N1CCN(c2ncnc3c2nc(-c2ccccc2Cl)n3-c2ccc(Cl)cc2)CC1` came in with a Drug transport of 9%. For the same compound, the Ki at Cannabinoid receptor 1 [2] came out at 3 nM; at Cannabinoid receptor 2 it was 3000 nM.

In data set [1], `O=C(Nc1ccc(F)cc1F)N1CCN(c2ncnc3c2nc(-c2ccccc2Cl)n3-c2ccc(Cl)cc2)CC1` displayed a Drug transport of 1.4%. Also, the Ki at Cannabinoid receptor 1 [2] was 5 nM.

On to `O=C(C1CCSCC1)N1CCN(c2ncnc3c2nc(-c2ccccc2Cl)n3-c2ccc(Cl)cc2)CC1`, for which the Ki at Cannabinoid receptor 2 came out at 530 nM.

In data set [1], `O=C(C1COc2ccccc2O1)N1CCN(c2ncnc3c2nc(-c2ccccc2Cl)n3-c2ccc(Cl)cc2)CC1` (stereo not given) registered a Drug transport of 0%. The compound further had an inhibitory constant (Ki) on Cannabinoid receptor 1 [2] of 5 nM.

Take `CS(=O)(=O)N1CCN(c2ncnc3c2nc(-c2ccccc2Cl)n3-c2ccc(Cl)cc2)CC1`: in [1], the Drug transport was 14%. Also, the inhibition constant Ki at Cannabinoid receptor 1 [2] came out at 24 nM; on Cannabinoid receptor 2, 1700 nM.

With `O=C(Nc1ccc(OC(F)F)nc1)N1CCN(c2ncnc3c2nc(-c2ccccc2Cl)n3-c2ccc(Cl)cc2)CC1`, the Drug transport in [1] is given as 1.1%. The compound also registered an EC50 on Cannabinoid receptor 1 [3] of 590 nM. This compound showed a half-life in data set [4] of 6.1 h. Also, the Tmax in data set [5] is 4 h. In data set [6], this compound displayed a Cmax of 500 ng/mL. Further, in data set [7], the BPR is 0.18. Besides, the Ki on Cannabinoid receptor 2 was over 10000 nM.

As to `O=C(Nc1ccc(F)cc1)N1CCN(c2ncnc3c2nc(-c2ccccc2Cl)n3-c2ccc(Cl)cc2)CC1`, the Drug transport in [1] worked out at 0%.

In the case of `CC(C)S(=O)(=O)N1CCN(c2ncnc3c2nc(-c2ccccc2Cl)n3-c2ccc(Cl)cc2)CC1`, the Drug transport in [1] was 11%.

In the case of `CC(C)(C)CC(=O)N1CCN(c2ncnc3c2nc(-c2ccccc2Cl)n3-c2ccc(Cl)cc2)CC1`, the values for the Ki on Cannabinoid receptor 1 [2] and at Cannabinoid receptor 2 were 2 nM and 5000 nM, respectively.

`O=S(=O)(C1CC1)N1CCN(c2ncnc3c2nc(-c2ccccc2Cl)n3-c2ccc(Cl)cc2)CC1`: the Drug transport in data set [1] is listed as 4%. In addition, the affinity at Cannabinoid receptor 1 [2], expressed as Ki, was 5 nM.

In turn, `CCCS(=O)(=O)N1CCN(c2ncnc3c2nc(-c2ccccc2Cl)n3-c2ccc(Cl)cc2)CC1` showed a Drug transport in data set [1] of 6%.

Consider `N=C(Nc1ccc(F)cc1)N1CCN(c2ncnc3c2nc(-c2ccccc2Cl)n3-c2ccc(Cl)cc2)CC1`, for which the Drug transport in data set [1] turned out to be 0.4%.

Compound `CC(C)CS(=O)(=O)N1CCN(c2ncnc3c2nc(-c2ccccc2Cl)n3-c2ccc(Cl)cc2)CC1` returned a Drug transport in [1] of 0%. On Cannabinoid receptor 2, affinity was put at a Ki of 2800 nM.

Compound `O=C(OCC1CCC1)N1CCN(c2ncnc3c2nc(-c2ccccc2Cl)n3-c2ccc(Cl)cc2)CC1` showed a Drug transport in [1] of 0%. On Cannabinoid receptor 1 [8], this compound had a Ke of 12 nM. For the same compound, the Ki worked out at 3 nM on Cannabinoid receptor 1 [2] and 4600 nM on Cannabinoid receptor 2.

Compound `CCS(=O)(=O)N1CCN(c2ncnc3c2nc(-c2ccccc2Cl)n3-c2ccc(Cl)cc2)CC1` showed a Drug transport in data set [1] of 18%. Also, the inhibition constant Ki at Cannabinoid receptor 1 [2] is 3 nM.

Take `CC(C(=O)N1CCN(c2ncnc3c2nc(-c2ccccc2Cl)n3-c2ccc(Cl)cc2)CC1)c1ccccc1` (stereo not given): the Ki on Cannabinoid receptor 1 [2] turned out to be 3 nM; at Cannabinoid receptor 2, 560 nM.

The compound `O=C(Nc1ccccc1)N1CCN(c2ncnc3c2nc(-c2ccccc2Cl)n3-c2ccc(Cl)cc2)CC1` returned a Drug transport in data set [1] of 1%.

`CCCCC(=O)N1CCN(c2ncnc3c2nc(-c2ccccc2Cl)n3-c2ccc(Cl)cc2)CC1`: the Drug transport in [1] was 0%. This compound also gave a Ki on Cannabinoid receptor 1 [2] of 6 nM.
